# According to ChEMBL document CHEMBL1212825, “Synthesis and structure-activity relationships of N-(2-oxo-3-oxetanyl)amides as N-acylethanolamine-hydrolyzing acid amidase inhibitors” (J Med Chem, 2010):
# Active and inactive are the calls of the source. The calls are words filed in the database; no cut-off is given here.
# Legend:
# [1] = tested on: Mus musculus; assay: Antiinflammatory activity in polyethylene sponges implanted mouse assessed as inhibition of carrageenan-induced reduction of palmitoylethanolamine level compound administered into sponges; assay type: functional, organism-based
# Procedure, shortened: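 Mice received subcutaneous polyethylene sponges (1 cm3, 2 per mouse) under dorsal skin. Each sponge was instilled with carrageenan 1.0% in 90 μL sterile saline plus drug or vehicle (DMSO, 10 μL/sponge), with drugs given over a range of doses. PEA measured by LC/MS.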
# [2] = tested on: Mus musculus; assay: Antiinflammatory activity in polyethylene sponges implanted mouse assessed as reduction of carrageenan-induced leukocyte infiltration compound administered into sponges; assay type: functional, organism-based
# [3] = target: T1, N-acylethanolamine-hydrolyzing acid amidase (Rattus norvegicus, UniProt Q5KTC7); assay: Inhibition of rat recombinant NAAA expressed in HEK293 cells after 30 mins; assay type: cell-based
# T1 sequence (Q5KTC7 whole entry): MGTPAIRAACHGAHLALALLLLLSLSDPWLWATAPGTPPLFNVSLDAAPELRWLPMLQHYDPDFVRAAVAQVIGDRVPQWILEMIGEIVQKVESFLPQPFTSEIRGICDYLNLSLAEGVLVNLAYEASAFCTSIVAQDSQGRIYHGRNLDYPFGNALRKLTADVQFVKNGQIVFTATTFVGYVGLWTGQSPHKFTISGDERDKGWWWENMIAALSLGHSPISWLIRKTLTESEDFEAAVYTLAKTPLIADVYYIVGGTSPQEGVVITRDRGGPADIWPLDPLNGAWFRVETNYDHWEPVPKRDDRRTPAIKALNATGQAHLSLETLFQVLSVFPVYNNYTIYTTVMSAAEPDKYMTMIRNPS
# Procedure, shortened: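 Rat NAAA (full-length coding sequence cloned from rat brain cDNA, Flag-tagged) stably expressed in HEK293 cells, selected with G418 0.3 mg/mL. Enzyme taken as 105,000 g supernatant after freeze-thaw of the 12,000 g pellet. Incubated at 37 °C for 30 min in 50 mM sodium hydrogen phosphate pH 5.0 with 0.1% Triton X-100, 3 mM DTT and 50 μM heptadecenoylethanolamide substrate. IC50 reported.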
# [4] = target: T2, N-acylethanolamine-hydrolyzing acid amidase (Rattus norvegicus) (UniProt Q5KTC7); assay: Inhibition of rat recombinant NAAA expressed in HEK293 cells assessed as recovered initial enzyme activity at 10 uM after 12 hrs of dialysis; values are per cent of control
# T2 sequence (whole entry): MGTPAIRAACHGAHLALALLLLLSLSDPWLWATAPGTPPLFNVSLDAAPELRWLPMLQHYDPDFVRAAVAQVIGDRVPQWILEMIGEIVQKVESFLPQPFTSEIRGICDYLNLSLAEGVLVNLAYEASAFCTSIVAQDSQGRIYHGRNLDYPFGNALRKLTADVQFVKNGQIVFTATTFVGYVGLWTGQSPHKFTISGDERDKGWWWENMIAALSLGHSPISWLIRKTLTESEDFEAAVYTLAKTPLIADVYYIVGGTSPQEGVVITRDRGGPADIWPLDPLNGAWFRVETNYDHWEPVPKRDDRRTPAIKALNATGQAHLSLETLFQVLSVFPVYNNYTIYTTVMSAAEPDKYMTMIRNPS
# [5] = substrate: O=C(N[C@H]1COC1=O)c1ccc(-c2ccccc2)cc1; settings: Rattus norvegicus; HEK293; 200 nM
# [6] = substrate: O=C(N[C@H]1COC1=O)c1ccc(-c2ccccc2)cc1; settings: Rattus norvegicus; HEK293; 100 nM
# [7] = substrate: O=C(N[C@H]1COC1=O)c1ccc(-c2ccccc2)cc1; settings: Rattus norvegicus; HEK293; 200 nM; remark: listed apart in the source
# [8] = substrate: O=C(N[C@H]1COC1=O)c1ccc(-c2ccccc2)cc1; settings: Rattus norvegicus; HEK293; 100 nM; remark: listed apart in the source
Molecule,IC50 [3] [µM],further results
O=C(N[C@H]1COC1=O)c1ccc(-c2ccccc2)cc1,–,Activity [1]: Dose-dependent effect; Activity [2]: Active
O=C(CCc1ccccc1)N[C@@H]1COC1=O,6,–
O=C(N[C@H]1COC1=O)OCc1ccccc1,2.96,–
O=C(CCc1ccccc1)N[C@H]1CCOC1=O,> 100,–
C[C@H]1OC(=O)[C@H]1NC(=O)CCc1ccccc1,> 100,–
O=C(N[C@@H]1COC1=O)c1ccc2ccccc2c1,3.2,–
O=C1OCC1CCCCc1ccccc1 (racemic),11,–
O=C(CCc1ccccc1)NC1CCC1,> 100,–
O=C(N[C@H]1COC1=O)c1cccc(-c2ccccc2)c1,4.4,–
O=C(CCc1ccccc1)N[C@H]1COC1=O,–,Activity [1]: Dose-dependent effect; Activity [2]: Active; residual activity [4]: 44%
O=C(CCc1ccccc1)N[C@@H](CO)C(=O)O,> 100,–
O=C(N[C@H]1COC1=O)c1ccccc1,1.7,–
O=C(Cc1ccccc1)N[C@H]1COC1=O,1.85,–
C[C@@H]1OC(=O)[C@@H]1NC(=O)CCc1ccccc1,3.2,–
O=C(N[C@H]1CCOC1=O)c1ccc2ccccc2c1,> 100,–
O=C(N[C@H]1COC1=O)c1cccc2ccccc12,50,–
"N-acylethanolamine-hydrolyzing acid amidase (Rattus norvegicus), Q5KTC7 (protein) MGTPAIRAACHGAHLALALLLLLSLSDPWLWATAPGTPPLFNVSLDAAPELRWLPMLQHYDPDFVRAAVAQVIGDRVPQWILEMIGEIVQKVESFLPQPFTSEIRGICDYLNLSLAEGVLVNLAYEASAFCTSIVAQDSQGRIYHGRNLDYPFGNALRKLTADVQFVKNGQIVFTATTFVGYVGLWTGQSPHKFTISGDERDKGWWWENMIAALSLGHSPISWLIRKTLTESEDFEAAVYTLAKTPLIADVYYIVGGTSPQEGVVITRDRGGPADIWPLDPLNGAWFRVETNYDHWEPVPKRDDRRTPAIKALNATGQAHLSLETLFQVLSVFPVYNNYTIYTTVMSAAEPDKYMTMIRNPS",–,Vmax [5]: 6.2 nmol/min; Vmax [6]: 10.8 nmol/min; Km [7]: 156 µM; Km [8]: 129 µM

# Second part, led by results:
IC50 [3] [µM],Molecule,further results
0.3,CCOC(=O)c1ccc2cc(C(=O)N[C@H]3COC3=O)ccc2c1,–
0.4,COc1ccc2cc(C(=O)N[C@H]3COC3=O)ccc2c1,–
0.3,O=C(N[C@H]1COC1=O)c1ccc(C(=O)Oc2ccccc2)cc1,–
0.46,CCCCCCC(=O)N[C@H]1COC1=O,–
0.102,CCc1ccc(C(=O)N[C@H]2COC2=O)cc1,–
1.5,O=C(CCCCCCc1ccccc1)N[C@H]1COC1=O,–
0.09,O=C(N[C@H]1COC1=O)c1ccc(OCc2ccccc2)cc1,–
0.16,O=C(N[C@H]1COC1=O)c1ccc2ccccc2c1,–
